Data taken from ChEMBL document CHEMBL1144911, “Synthesis and biological evaluation of 5-substituted derivatives of the potent antiherpes agent (north)-methanocarbathymine” (J Med Chem, 2003).

Experiments:
[1] = Catalytic rate constant was determined; type: ADME
[2] = molecular target: T1, Thymidine kinase, cytosolic (Homo sapiens) (UniProt P04183); conditions: herpes simplex virus
T1 sequence (whole entry): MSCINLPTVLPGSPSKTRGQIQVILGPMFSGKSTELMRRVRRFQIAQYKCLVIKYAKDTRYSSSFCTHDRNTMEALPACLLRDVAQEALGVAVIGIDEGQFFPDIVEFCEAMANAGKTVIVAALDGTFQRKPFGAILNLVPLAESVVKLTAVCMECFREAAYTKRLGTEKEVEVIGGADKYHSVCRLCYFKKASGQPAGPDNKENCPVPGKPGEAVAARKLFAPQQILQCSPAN

Human alphaherpesvirus 3 [3] = assay: Antiviral activity against YS strain of thymidine kinase positive(TK+) Varicella-Zoster Virus (VZV); type: functional, organism-based
HFF [4] = assay: Cytotoxic concentration for 50% inhibition of cell growth of HSV-2 infected HFF cells determined by CPE assay; type: functional; conditions: Homo sapiens
Homo sapiens [5] = organism: Homo sapiens; assay: Cytotoxic concentration that produces 50% growth inhibition of human skin fibroblast in CPE assay; type: functional
Human alphaherpesvirus 3 [6] = assay: Antiviral activity against YS/R strain of thymidine kinase negative(TK-) Varicella-Zoster Virus (VZV); type: functional, organism-based
[7] = test system: Thymidine kinase (Herpes simplex virus type 1); assay: Catalytic turnover constant against HSV-1 thymidine kinase
Human alphaherpesvirus 3 [8] = assay: Effective concentration against TK+ Varicella-Zoster Virus (VZV) OKA strain; type: functional, organism-based
[9] = Cytotoxic concentration against HSV-1 TK-transfected osteosarcoma cells; type: functional; conditions: Human alphaherpesvirus 1
Outline: (§1)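 Osteosarcoma lines (143B-TK⁻ with 0.1 mg/mL 5-BrdU selection; MG-63-hTK1; 143B-TK⁺-HSV1-WT with HAT) grown in MEM/10% FCS. Seeded at 2 × 10³ (143B lines) or 1.5 × 10³ (MG-63) cells/well, exposed to five concentrations over 0.5–500 μM for 4.5 days at 37 °C/5% CO₂. XTT added for 9 h, A450 (ref 750 nm) read against untreated wells. Three independent series in triplicate.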

Human alphaherpesvirus 3 [10] = assay: Cytotoxic concentration that causes growth inhibition of VZV infected Osteosarcoma cells; type: functional
Human alphaherpesvirus 3 [11] = assay: Effective concentration against TK+ Varicella-Zoster Virus (VZV)YS strain; type: functional, organism-based
[12] = Minimum cytotoxic concentration that causes microscopically detectable alterations of cell morphology; type: functional
Human alphaherpesvirus 3 [13] = assay: Minimum cytotoxic concentration that causes alterations of VZV infected Osteosarcoma cell morphology; type: functional
Human alphaherpesvirus 3 [14] = assay: Antiviral activity against 07/1 strain of thymidine kinase negative (TK-) Varicella-Zoster Virus (VZV); type: functional, organism-based
Human alphaherpesvirus 3 [15] = assay: Effective concentration against TK- Varicella-Zoster Virus (VZV) YS/R strain; type: functional, organism-based
[16] = Inhibitory activity against HSV-1-TK transfected osteosarcoma cells; type: functional; outline: as §1
Human alphaherpesvirus 1 [17] = assay: Inhibitory concentration required to reduce HSV-1 induced cytopathogenic effect (CPE) by 50 % in HFF cells; type: functional, organism-based, herpes simplex virus; conditions: Human alphaherpesvirus 1, HFF
HFF [18] = assay: Cytotoxic concentration for 50% inhibition of cell growth of HSV-1 infected HFF cells determined by CPE assay; type: functional; conditions: Homo sapiens
Human alphaherpesvirus 3 [19] = assay: Antiviral activity against OKA strain of thymidine kinase positive(TK+) Varicella-Zoster Virus (VZV); type: functional, organism-based
Homo sapiens [20] = organism: Homo sapiens; assay: Inhibitory concentration required to reduce HSV-2 induced cytopathogenic effect in human skin fibroblast; type: functional, organism-based
[21] = Cytotoxic concentration against non transfected osteosarcoma cells non transfected (MG-63-hTK1); type: functional; outline: as §1
[22] = Cytotoxic concentration that produces 50% inhibition of cell growth.; type: functional
Human alphaherpesvirus 2 = assay: Inhibitory concentration required to reduce HSV-2 induced cytopathogenic effect (CPE) by 50 % in HFF cells; type: functional, organism-based; conditions: Human alphaherpesvirus 2, HFF
[23] = Cytotoxic concentration against HSV-1 TK- transfected osteosarcoma cells; type: functional; conditions: Human alphaherpesvirus 1; outline: as §1
Homo sapiens [24] = organism: Homo sapiens; assay: (§2) Inhibitory concentration required to reduce HSV-1 induced cytopathogenic effect (CPE) in human skin fibroblast; type: functional, organism-based
Human alphaherpesvirus 3 [25] = assay: Effective concentration against TK- Varicella-Zoster Virus (VZV) 07/1 strain; type: functional, organism-based
[26] = (§3) Inhibition constant against HSV-1 TK; type: functional, herpes simplex virus
Homo sapiens [27] = organism: Homo sapiens; assay: Inhibitory concentration required to reduce HSV-2 induced virus plaque reduction (VPR) in human skin fibroblast; type: functional, organism-based
Homo sapiens [28] = organism: Homo sapiens; assay: Cytotoxic concentration that produces 50% growth inhibition of human skin fibroblast infected with HSV-1; type: functional
HFF [29] = assay: Inhibitory concentration for HSV-1 plaque reduction (VPR) by 50% in HFF cells; type: functional, cell-based; conditions: Homo sapiens
Homo sapiens [30] = organism: Homo sapiens; assay: Inhibitory concentration required to reduce HSV-1 induced virus plaque reduction (VPR) in human skin fibroblast; type: functional, organism-based
Homo sapiens [31] = organism: Homo sapiens; assay: Cytotoxic concentration that produces 50% growth inhibition of human skin fibroblast in VPR assay; type: functional
HFF [32] = assay: Cytotoxic concentration for 50% inhibition of cell growth of HSV-1 infected HFF cells determined by VPR assay; type: functional; conditions: Homo sapiens
HFF [33] = assay: Cytotoxic concentration for 50% inhibition of cell growth of HSV-2 infected HFF cells determined by VPR assay; type: functional; conditions: Homo sapiens
Outline: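 Run in virus-infected HFF cells within the plaque reduction assay set-up. […] The value was converted from μg/mL to μM.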

HFF [34] = assay: Inhibitory concentration for HSV-2 plaque reduction (VPR) by 50% in HFF cells; type: functional, cell-based; conditions: Homo sapiens
[35] = as §3; type: functional, herpes simplex virus; remark: listed apart in the source
Outline: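 Purified HSV-1 TK converts [methyl-³H]thymidine to its monophosphate in 50 mM Tris pH 7.5, 5 mM MgCl₂, 5 mM ATP, 2.5 mg/mL BSA under initial-velocity conditions. Three inhibitor concentrations are used, and apparent Ki is taken from Lineweaver–Burk double-reciprocal plots. Six independent assays.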

HFF [36] = assay: Concentration for HSV-2 plaque reduction (VPR) by 50% in HFF cells; type: functional, cell-based; conditions: Homo sapiens
HFF [37] = assay: Concentration for HSV-1 plaque reduction (VPR) by 50% in HFF cells; type: functional, cell-based; conditions: Homo sapiens
Human alphaherpesvirus 1 [38] = assay: as §2; type: functional, organism-based, herpes simplex virus

Row | Compound | k cat [1] [s⁻¹] | EC50 (Human alphaherpesvirus 3 [3]) [µM] | CC50 (HFF [4]) [µM] | CC50 (Homo sapiens [5]) [µM] | EC50 (Human alphaherpesvirus 3 [6]) [µM] | k cat [7] [s⁻¹] | EC50 (Human alphaherpesvirus 3 [8]) [µM] | CC50 (Human alphaherpesvirus 3 [10]) [µM] | EC50 (Human alphaherpesvirus 3 [11]) [µM] | MCC [12] [µM] | MCC (Human alphaherpesvirus 3 [13]) [µM] | EC50 (Human alphaherpesvirus 3 [14]) [µM] | EC50 (Human alphaherpesvirus 3 [15]) [µM] | EC50 (Human alphaherpesvirus 1 [17]) [µM] | CC50 (HFF [18]) [µM] | EC50 (Human alphaherpesvirus 3 [19]) [µM] | EC50 (Homo sapiens [20]) [µM] | CC50 [22] [µM] | EC50 (Human alphaherpesvirus 2) [µM] | EC50 (Homo sapiens [24]) [µM] | further results
1 | Cc1cn([C@H]2C[C@H](O)[C@@H](CO)O2)c(=O)[nH]c1=O [DOXRIBTIMINE] | 0.35 | – | – | – | – | – | – | – | – | – | – | – | – | – | – | – | – | – | – | – | k cat [2]: 0.35 s⁻¹
2 | O=c1[nH]c(=O)n([C@H]2C[C@H](O)[C@]3(CO)C[C@H]23)cc1I | 0.14 | 0.12 | > 275 | > 275 | 3 | 0.14 | 0.16 | > 200 | 0.12 | > 5 | > 5 | > 5 | 3 | > 275 | > 275 | 0.16 | 9.06 | > 200 | 9.06 | > 275 | CC50 [9]: 25 µM; CC50 [16]: 25 µM; CC50 [21]: 300 µM; CC50 [23]: > 500 µM; EC50 (Human alphaherpesvirus 3 [25]): > 5 µM; Ki [26]: 85.8 µM
3 | Cc1cn([C@H]2C[C@H](O)[C@]3(CO)C[C@H]23)c(=O)[nH]c1=O [(NORTH)-METHANOCARBATHYMIDINE] | – | – | > 396 | – | – | – | – | – | – | – | – | – | – | 0.12 | > 396 | – | 0.35 | – | 0.35 | 0.12 | EC50 (Homo sapiens [27]): 0.47 µM; CC50 (Homo sapiens [28]): > 396 µM; EC50 (HFF [29]): 0.04 µM; EC50 (Homo sapiens [30]): 0.04 µM; CC50 (Homo sapiens [31]): > 79 µM; CC50 (HFF [32]): > 79 µM; CC50 (HFF [33]): > 79 µM; EC50 (HFF [34]): 0.47 µM; Ki [26]: 16.1 µM
4 | O=c1[nH]c(=O)n([C@H]2C[C@H](O)[C@]3(CO)C[C@H]23)cc1/C=C/Br | 0.07 | 0.007 | > 291 | > 291 | > 5 | 0.07 | 0.005 | > 200 | 0.007 | > 5 | > 5 | > 5 | > 5 | 6.41 | > 291 | 0.005 | > 291 | > 200 | > 291 | 6.41 | Ki [35]: 62.9 µM; EC50 (Human alphaherpesvirus 3 [25]): > 5 µM
5 | Nc1nc2c(ncn2COCCO)c(=O)[nH]1 [ACYCLOVIR] | – | – | – | – | – | – | – | – | – | – | – | – | – | 2.22 | – | – | 10.2 | – | 10.2 | – | EC50 (Homo sapiens [27]): 1.68 µM; EC50 (HFF [36]): 1.68 µM; EC50 (Homo sapiens [30]): 1.1 µM; EC50 (HFF [37]): 1.1 µM; EC50 (Human alphaherpesvirus 1 [38]): 2.22 µM
